Laboratory results published in the M2OR odorant receptor database.

Assays:
Conditions in all cases: stereoisomer not certain
[1] = target: OR5AC1 (Homo sapiens) (UniProt P0C628)
How it was run: (§1)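 Each receptor–molecule pair is labelled responsive or non-responsive (inactive) according to whether the original authors judged the measured signal statistically different from baseline. The data were taken from the main text and supplementary material of published papers and checked for typos and inconsistencies. Assay methods differed by source, with transient luciferase assays in mammalian cell lines being common.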

[2] = target: OR5AK2 (Homo sapiens) (UniProt Q8NH90)
Chain of OR5AK2 (Homo sapiens) (Q8NH90 whole entry): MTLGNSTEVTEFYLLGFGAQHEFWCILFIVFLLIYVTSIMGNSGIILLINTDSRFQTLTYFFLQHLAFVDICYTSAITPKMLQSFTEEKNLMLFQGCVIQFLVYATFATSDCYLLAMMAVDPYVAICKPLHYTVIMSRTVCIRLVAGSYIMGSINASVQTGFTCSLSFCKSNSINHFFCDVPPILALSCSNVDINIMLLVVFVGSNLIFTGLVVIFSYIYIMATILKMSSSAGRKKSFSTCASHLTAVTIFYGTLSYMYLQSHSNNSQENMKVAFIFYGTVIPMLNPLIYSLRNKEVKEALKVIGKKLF
How it was run: as §1

[3] = target: OR5AL1 (Homo sapiens) (UniProt P0C617)
Chain of OR5AL1 (Homo sapiens) (P0C617 whole entry): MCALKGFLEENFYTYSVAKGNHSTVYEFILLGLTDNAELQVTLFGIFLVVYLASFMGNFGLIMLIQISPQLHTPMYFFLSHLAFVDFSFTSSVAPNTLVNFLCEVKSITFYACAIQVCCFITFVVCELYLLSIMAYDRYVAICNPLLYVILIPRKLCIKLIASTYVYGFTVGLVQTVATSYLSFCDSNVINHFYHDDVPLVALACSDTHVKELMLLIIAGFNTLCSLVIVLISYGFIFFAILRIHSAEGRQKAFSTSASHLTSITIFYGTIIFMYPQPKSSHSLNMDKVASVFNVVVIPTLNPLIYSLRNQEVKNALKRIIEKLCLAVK
How it was run: as §1

[4] = target: OR5AP2 (Homo sapiens) (UniProt Q8NGF4)
Chain of OR5AP2 (Homo sapiens) (Q8NGF4 whole entry): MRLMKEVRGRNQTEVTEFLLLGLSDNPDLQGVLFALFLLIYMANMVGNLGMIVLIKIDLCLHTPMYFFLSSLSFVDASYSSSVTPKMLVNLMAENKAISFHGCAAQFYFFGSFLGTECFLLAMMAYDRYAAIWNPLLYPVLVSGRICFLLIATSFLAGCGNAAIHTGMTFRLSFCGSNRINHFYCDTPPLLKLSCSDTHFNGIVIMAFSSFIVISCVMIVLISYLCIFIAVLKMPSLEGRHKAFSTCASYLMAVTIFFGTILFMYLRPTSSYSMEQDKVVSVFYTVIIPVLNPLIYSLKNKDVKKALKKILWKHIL
How it was run: as §1

[5] = target: OR5AR1 (Homo sapiens) (UniProt Q8NGP9)
Chain of OR5AR1 (Homo sapiens) (Q8NGP9 whole entry): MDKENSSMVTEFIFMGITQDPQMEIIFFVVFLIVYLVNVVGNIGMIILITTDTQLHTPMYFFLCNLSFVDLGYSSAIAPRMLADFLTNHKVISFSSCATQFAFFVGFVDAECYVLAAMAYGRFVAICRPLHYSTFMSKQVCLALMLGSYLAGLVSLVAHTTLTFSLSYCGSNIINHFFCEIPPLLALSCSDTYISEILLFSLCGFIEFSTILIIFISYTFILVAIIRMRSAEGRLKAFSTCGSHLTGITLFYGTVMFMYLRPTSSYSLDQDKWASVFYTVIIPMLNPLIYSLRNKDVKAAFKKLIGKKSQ
How it was run: as §1

[6] = target: OR5AS1 (Homo sapiens) (UniProt Q8N127)
Chain of OR5AS1 (Homo sapiens) (Q8N127 whole entry): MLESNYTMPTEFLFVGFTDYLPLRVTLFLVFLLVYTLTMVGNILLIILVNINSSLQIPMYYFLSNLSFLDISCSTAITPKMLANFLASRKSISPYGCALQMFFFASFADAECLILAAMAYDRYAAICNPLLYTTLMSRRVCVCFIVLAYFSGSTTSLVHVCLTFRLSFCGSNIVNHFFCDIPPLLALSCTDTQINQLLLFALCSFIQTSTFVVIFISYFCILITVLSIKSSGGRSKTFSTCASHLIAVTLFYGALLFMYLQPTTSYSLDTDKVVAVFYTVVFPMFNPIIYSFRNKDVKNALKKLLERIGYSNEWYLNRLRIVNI
How it was run: as §1

[7] = target: OR5AU1 (Homo sapiens) (UniProt Q8NGC0)
Chain of OR5AU1 (Homo sapiens) (Q8NGC0 whole entry): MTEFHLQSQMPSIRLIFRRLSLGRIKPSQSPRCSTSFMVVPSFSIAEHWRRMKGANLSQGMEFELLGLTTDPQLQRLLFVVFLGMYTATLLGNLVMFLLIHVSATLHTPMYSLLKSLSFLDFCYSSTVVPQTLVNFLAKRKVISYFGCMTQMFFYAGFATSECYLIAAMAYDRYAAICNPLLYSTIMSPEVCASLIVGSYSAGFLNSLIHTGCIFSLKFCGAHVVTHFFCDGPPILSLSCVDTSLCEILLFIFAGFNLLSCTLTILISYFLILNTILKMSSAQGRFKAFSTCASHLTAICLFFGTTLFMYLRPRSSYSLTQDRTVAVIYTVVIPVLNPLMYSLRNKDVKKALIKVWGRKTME
How it was run: as §1

[8] = target: OR5B12 (Homo sapiens) (UniProt Q96R08)
Chain of OR5B12 (Homo sapiens) (Q96R08 whole entry): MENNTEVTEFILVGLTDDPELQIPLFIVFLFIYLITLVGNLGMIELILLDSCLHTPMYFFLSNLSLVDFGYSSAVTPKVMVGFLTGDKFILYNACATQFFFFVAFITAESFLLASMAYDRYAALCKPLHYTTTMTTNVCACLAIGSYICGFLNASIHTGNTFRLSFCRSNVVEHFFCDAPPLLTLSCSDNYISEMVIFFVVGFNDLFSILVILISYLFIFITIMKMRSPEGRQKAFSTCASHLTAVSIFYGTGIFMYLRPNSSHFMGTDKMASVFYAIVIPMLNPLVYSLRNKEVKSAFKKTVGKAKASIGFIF
How it was run: as §1

[9] = target: OR5B2 (Homo sapiens) (UniProt Q96R09)
Chain of OR5B2 (Homo sapiens) (Q96R09 whole entry): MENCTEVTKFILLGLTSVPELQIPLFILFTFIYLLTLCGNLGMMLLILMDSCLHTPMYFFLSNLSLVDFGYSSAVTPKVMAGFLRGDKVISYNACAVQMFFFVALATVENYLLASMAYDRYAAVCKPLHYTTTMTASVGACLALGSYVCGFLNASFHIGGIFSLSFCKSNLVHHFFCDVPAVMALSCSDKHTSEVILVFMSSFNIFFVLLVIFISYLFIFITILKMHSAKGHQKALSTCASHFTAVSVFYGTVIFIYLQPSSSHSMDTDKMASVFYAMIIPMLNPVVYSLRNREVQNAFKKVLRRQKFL
How it was run: as §1

[10] = target: OR5B21 (Homo sapiens) (UniProt A6NL26)
Chain of OR5B21 (Homo sapiens) (A6NL26 whole entry): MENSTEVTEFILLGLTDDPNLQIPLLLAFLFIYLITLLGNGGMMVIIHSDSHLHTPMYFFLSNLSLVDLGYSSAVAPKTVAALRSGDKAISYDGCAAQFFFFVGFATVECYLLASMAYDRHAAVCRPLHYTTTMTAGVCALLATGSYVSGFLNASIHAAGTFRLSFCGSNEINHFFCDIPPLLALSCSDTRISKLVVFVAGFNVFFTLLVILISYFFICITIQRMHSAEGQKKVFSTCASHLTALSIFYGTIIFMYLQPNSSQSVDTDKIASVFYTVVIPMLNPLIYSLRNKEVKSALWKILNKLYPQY
How it was run: as §1

[11] = target: OR5B3 (Homo sapiens) (UniProt Q8NH48)
Chain of OR5B3 (Homo sapiens) (Q8NH48 whole entry): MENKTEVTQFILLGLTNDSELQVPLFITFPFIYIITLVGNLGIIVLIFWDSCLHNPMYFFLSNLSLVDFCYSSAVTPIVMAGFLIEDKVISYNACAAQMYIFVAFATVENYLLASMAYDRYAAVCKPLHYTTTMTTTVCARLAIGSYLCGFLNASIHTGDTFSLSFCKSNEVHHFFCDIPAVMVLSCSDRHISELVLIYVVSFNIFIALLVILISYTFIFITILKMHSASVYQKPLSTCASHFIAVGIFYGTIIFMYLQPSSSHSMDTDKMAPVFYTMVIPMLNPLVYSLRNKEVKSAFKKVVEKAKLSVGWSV
How it was run: as §1

[12] = target: OR5C1 (Homo sapiens) (UniProt Q8NGR4)
Chain of OR5C1 (Homo sapiens) (Q8NGR4 whole entry): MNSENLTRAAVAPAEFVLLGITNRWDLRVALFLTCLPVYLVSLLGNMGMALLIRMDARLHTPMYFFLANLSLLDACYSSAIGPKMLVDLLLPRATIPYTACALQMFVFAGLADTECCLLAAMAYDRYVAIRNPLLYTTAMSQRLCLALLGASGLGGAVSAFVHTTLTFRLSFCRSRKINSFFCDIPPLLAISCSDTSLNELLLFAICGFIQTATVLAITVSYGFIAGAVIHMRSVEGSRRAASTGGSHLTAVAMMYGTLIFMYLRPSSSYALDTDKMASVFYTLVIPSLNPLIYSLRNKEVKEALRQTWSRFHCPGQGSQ
How it was run: as §1

[13] = system: OR5B2 E6D
Chain of OR5B2 E6D (as listed by the source): as the sequence (Q96R09 whole entry) above, with E6D counted along it
How it was run: as §1

[14] = system: OR5B3 I198V G247A
How it was run: as §1

[15] = system: OR5BC C141R
Chain of OR5BC C141R (as listed by the source, stated change not applied): as the sequence (Q96R08 whole entry) above, with C141R counted along it
How it was run: as §1

[16] = system: OR5BH L80I I85M
How it was run: as §1

[17] = system: OR5BH L80I
Chain of OR5BH L80I (as listed by the source, stated change not applied): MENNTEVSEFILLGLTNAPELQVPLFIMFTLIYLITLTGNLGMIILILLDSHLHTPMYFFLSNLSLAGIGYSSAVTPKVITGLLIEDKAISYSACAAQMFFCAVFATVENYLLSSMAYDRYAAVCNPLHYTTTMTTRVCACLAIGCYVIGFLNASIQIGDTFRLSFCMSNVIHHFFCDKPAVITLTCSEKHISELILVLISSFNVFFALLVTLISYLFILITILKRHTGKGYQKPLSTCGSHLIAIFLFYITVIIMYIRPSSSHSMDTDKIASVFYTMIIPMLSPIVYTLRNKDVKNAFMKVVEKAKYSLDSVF
How it was run: as §1

Measured: odorant receptor agonist call;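 further: active if original authors judged signal statistically different from baseline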

Chain of OR5AC1 (Homo sapiens) (P0C628 whole entry): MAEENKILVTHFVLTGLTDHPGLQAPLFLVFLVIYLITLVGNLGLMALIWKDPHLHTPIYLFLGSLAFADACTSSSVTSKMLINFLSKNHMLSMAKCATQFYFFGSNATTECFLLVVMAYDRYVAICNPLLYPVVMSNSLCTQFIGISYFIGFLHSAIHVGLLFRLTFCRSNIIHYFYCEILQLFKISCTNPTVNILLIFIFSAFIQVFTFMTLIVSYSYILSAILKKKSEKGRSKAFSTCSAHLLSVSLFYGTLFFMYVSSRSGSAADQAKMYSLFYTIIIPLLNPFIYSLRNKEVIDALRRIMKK

Cc1c([N+](=O)[O-])c(C)c([N+](=O)[O-])c(C(C)(C)C)c1[N+](=O)[O-]
not listed: [13] | [14] | [15] | [16] | [17]
inactive: all other assays above

C=CCOC(=O)Cc1ccccc1
not listed: [1] | [3]
inactive: all other assays above
